High-throughput results (PubChem)
An excerpt weighted towards active compounds, which were near 6.7% of everything screened.
PREPL inhibitor: PREPL enzyme inhibitors, primary screen, biochemical, fluorescence polarization | Prolyl endopeptidase-like (Homo sapiens), Q4J6C6 | recombinant PREPL, fluorescence polarization activity-based probe | inhibition, % at 5.96 µM | actives 0.68% (n = 320,000); in the data active = inhibition above about 43%;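 note: 0% = enzyme with DMSO and 100% = wells lacking enzyme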
Target sequence (Q4J6C6 whole entry, looked up): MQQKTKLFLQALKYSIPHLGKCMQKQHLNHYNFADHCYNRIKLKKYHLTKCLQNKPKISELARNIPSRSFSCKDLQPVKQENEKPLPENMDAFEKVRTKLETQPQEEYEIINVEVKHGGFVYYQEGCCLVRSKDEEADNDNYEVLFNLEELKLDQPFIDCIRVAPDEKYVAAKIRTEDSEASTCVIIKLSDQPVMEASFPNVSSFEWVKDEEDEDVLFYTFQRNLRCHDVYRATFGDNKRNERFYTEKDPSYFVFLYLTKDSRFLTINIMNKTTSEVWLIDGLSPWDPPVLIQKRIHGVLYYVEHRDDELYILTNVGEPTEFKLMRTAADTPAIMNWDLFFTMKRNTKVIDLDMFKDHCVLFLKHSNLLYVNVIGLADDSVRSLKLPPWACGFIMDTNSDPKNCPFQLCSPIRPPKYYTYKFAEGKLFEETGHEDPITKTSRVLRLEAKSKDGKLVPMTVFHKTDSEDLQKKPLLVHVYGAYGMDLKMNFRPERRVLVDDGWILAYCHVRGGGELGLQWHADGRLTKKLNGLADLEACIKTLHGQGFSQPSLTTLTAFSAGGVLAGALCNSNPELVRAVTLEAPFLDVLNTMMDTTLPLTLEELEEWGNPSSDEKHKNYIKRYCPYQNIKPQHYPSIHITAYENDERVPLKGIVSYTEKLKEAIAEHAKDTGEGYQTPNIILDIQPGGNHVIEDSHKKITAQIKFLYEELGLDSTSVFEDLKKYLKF
CSC inhib: cancer stem cell viability inhibitors, primary screen, luminescence | AID 2717, 2010 | cancer stem cell-like cells viability | inhibition, % at 7.5 µM | actives 1.1% (n = 300,000); in the data active = inhibition above about 75%; tested in HMLE shEcad cells
CHOP inhibitor: inhibitors of CHOP promoter induction, primary screen, cell-based, unfolded protein response, luciferase reporter. CHO-K1 CHOP-promoter luciferase, tunicamycin-induced, 15-18 h. inhibition, % at 10 µM. actives 3.8% (n = 220,000). AID 2732, 2010;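 active = compounds that reduced the stress-induced luciferase reporter signal by more than about 70% of percent inhibition, limit read from the data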;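 note: 0% = tunicamycin plus vehicle and 100% = wells without tunicamycin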
Beta cell apopt: inhibitors of cytokine-induced beta cell apoptosis, primary screen, luminescence | INS-1E cytokine-induced death, ATP luminescence, 48 h; percent of positive-control rescue, neutral wells zero | protection from apoptosis, % (no concentration beside the values) | actives 0.8% (n = 300,000);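 active = Every replicate reaches about 75%, or at least half do and their mean reaches it too, limit read from the data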;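 note: 0% = cytokine-treated negative control wells and 100% = positive control rescue; higher means more ATP so stronger rescue from cytokine killing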
T cruzi inh: inhibitors of intracellular T. cruzi growth, primary screen, luminescence, NIH3T3 host cells. T. cruzi beta-gal in NIH3T3, 90 h. inhibition, % (no concentration beside the values). actives 1.4% (n = 300,000). AID 1885, 2009;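 active = mean inhibition across valid replicates above about 55%, limit read from the data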;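 note: signal also drops with host cell toxicity which is not excluded here; 0% = plate median of DMSO wells and 100% = zero luminescence signal; higher percent means less beta-gal luminescence so fewer parasites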
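Assay system: NIH/3T3 fibroblasts plus reporter T. cruzi. Amount: NIH/3T3 cells, 5,000 per well. Buffer or medium: DMEM, 2% fetal bovine serum. Doses: compound pinned at 50 nL/well, DMSO. Schedule: ≥90 h infection period, 3 h prior cell attachment. Signal: luminescent β-galactosidase signal after 60 min lysis. Read-out: parasite load inhibition, %.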
NR3A LBD binder: binders of NR3A ligand-binding domain, primary screen, biophysical, differential scanning fluorimetry, uHTS; Glutamate receptor ionotropic, NMDA 3A (GRIN3A) ligand-binding domain; NR3A LBD differential scanning fluorimetry, Tm shift; 0% = protein alone, 100% = glycine-bound protein; Tm shift relative to glycine control, % at 25 µM; actives 2.5% (n = 340,000); AID 1259313, 2017;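 active = melting temperature shift of at least 10% of the positive control shift, at one fixed dose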
Active calls of the source: *.

How did CC(C)S(=O)(=O)c1csc(NC(=O)Nc2ccc(Cl)cc2)c1 do in these assays?
PREPL inhibitor: 25; CSC inhib: 22; CHOP inhibitor: 26; Beta cell apopt: 10; T cruzi inh: 6; NR3A LBD binder: 33*

Results for CC(=O)c1ccc(NC(=O)C(C)N2CCN(C/C=C/c3ccccc3)CC2)cc1 (centres undefined) ?
PREPL inhibitor: -20; CSC inhib: 0; CHOP inhibitor: -12; T cruzi inh: 39; NR3A LBD binder: -1

Results for O=C(CSc1nnc(NC(=O)c2ccc(F)cc2F)s1)NC1CC1 ?
PREPL inhibitor: 9; CSC inhib: 11; Beta cell apopt: 6; T cruzi inh: -4; NR3A LBD binder: 1

What do the screens show for `COc1cccc(-c2sc3ccc(OC)cc3c2C#CCCO)c1`?
PREPL inhibitor: 6; CSC inhib: 116*; Beta cell apopt: -6; NR3A LBD binder: 10

Results for COc1ccc(C(=O)CC(=O)c2ccccc2O)cc1OC ?
PREPL inhibitor: 6; CSC inhib: -8; CHOP inhibitor: -29; Beta cell apopt: 6; T cruzi inh: -14; NR3A LBD binder: 15*

Results for Oc1ccc2ccccc2c1/C=N/n1cnnc1 ?
PREPL inhibitor: 7; CSC inhib: 0; CHOP inhibitor: 61; Beta cell apopt: -11; T cruzi inh: -2; NR3A LBD binder: 1

What do the screens show for `O=c1[nH]c(/C=C/c2ccccc2F)nc2ccccc12`?
CSC inhib: 72; Beta cell apopt: 7; T cruzi inh: -44; NR3A LBD binder: 39*

What do the screens show for `Cc1nc(NC(=O)Nc2ccc(Cl)cc2)sc1C`?
PREPL inhibitor: -6; CSC inhib: 1; CHOP inhibitor: -30; T cruzi inh: 24; NR3A LBD binder: 12*

How did O=C1OC(c2ccccc2)=N/C1=C\C=C\c1ccco1 do in these assays?
PREPL inhibitor: 4; CHOP inhibitor: 60; Beta cell apopt: -4; T cruzi inh: -1; NR3A LBD binder: 20*

How did O=S(=O)(Nc1ccccc1)c1ccc(-c2csnn2)cc1 do in these assays?
PREPL inhibitor: -5; CSC inhib: 5; CHOP inhibitor: -4; Beta cell apopt: 1; T cruzi inh: -12; NR3A LBD binder: -3

Results for COc1ccc(CN(Cc2ccc(C(=O)O)cc2)C(=S)Nc2cccc(C)c2)cc1OC ?
PREPL inhibitor: 2; CSC inhib: 0; CHOP inhibitor: -12; Beta cell apopt: -4; T cruzi inh: -1; NR3A LBD binder: 12*

What do the screens show for `Cc1cccc(C)c1NC(=O)CN(C)C(=O)c1ccc(NS(=O)(=O)c2ccc3[nH]c(=O)[nH]c3c2)cc1`?
PREPL inhibitor: 12; CSC inhib: -4; Beta cell apopt: -3; T cruzi inh: -4; NR3A LBD binder: 13*

Results for Cc1cccc(N2CCN(C(=O)C34CC5CC(CC(C5)C3)C4)CC2)c1C ?
PREPL inhibitor: 8; CSC inhib: 31; CHOP inhibitor: 72*; Beta cell apopt: 4; T cruzi inh: 45; NR3A LBD binder: 3

What do the screens show for `CCc1ccc(NC(=O)CCCN2C(=O)C3CC=CCC3C2=O)cc1` (centres undefined)?
PREPL inhibitor: 14; CSC inhib: 1; Beta cell apopt: -9; T cruzi inh: 3; NR3A LBD binder: -397

How did CCn1c(SCC(=O)NC(=O)NCc2ccco2)nc2sc(C)c(C)c2c1=O do in these assays?
PREPL inhibitor: 3; CSC inhib: 1; CHOP inhibitor: 55; Beta cell apopt: -3; T cruzi inh: 14; NR3A LBD binder: 0

How did CCC(NC(=O)c1ccc([N+](=O)[O-])cc1[N+](=O)[O-])c1ccccc1 (centres undefined) do in these assays?
PREPL inhibitor: 8; CSC inhib: -12; CHOP inhibitor: 35; Beta cell apopt: 1; T cruzi inh: 58*; NR3A LBD binder: 0

What do the screens show for `COC(=O)c1ccccc1NC(=O)COC(=O)Cc1ccc(S(=O)(=O)N2CCOCC2)s1`?
NR3A LBD binder: 0

What do the screens show for `Cc1ccc(-n2c(CCc3ccccc3)nnc2SCC(=O)NCc2ccccc2)cc1C`?
PREPL inhibitor: 12; CSC inhib: -2; CHOP inhibitor: 85*; Beta cell apopt: 1; T cruzi inh: 14; NR3A LBD binder: 1

What do the screens show for `Cc1cc(C)nc(-n2nc(C)c(Sc3ccc(F)cc3)c2N)n1`?
PREPL inhibitor: -1; CSC inhib: -15; CHOP inhibitor: -39; Beta cell apopt: 41; T cruzi inh: 58*; NR3A LBD binder: 0

How did O=C(/C=C/c1ccc(Cl)c([N+](=O)[O-])c1)Nc1ccc(N2CCCC2)c(Cl)c1 do in these assays?
PREPL inhibitor: 2; CSC inhib: 2; CHOP inhibitor: 96*; Beta cell apopt: 1; T cruzi inh: 5; NR3A LBD binder: 17*

What do the screens show for `O=C(c1cc2sccc2n1Cc1ccccc1)N1CCN(c2nc3ccccc3s2)CC1`?
PREPL inhibitor: 18; CSC inhib: 7; CHOP inhibitor: 71*; Beta cell apopt: 99*; T cruzi inh: 44; NR3A LBD binder: -1

How did O=C1N/C(=C\c2ccsc2)C(=O)N1Cc1ccc(F)cc1 do in these assays?
PREPL inhibitor: -15; CHOP inhibitor: 1; Beta cell apopt: 0; T cruzi inh: -12; NR3A LBD binder: -8

What do the screens show for `NC(=O)N/N=C/c1ccc(-c2cccc(C(F)(F)F)c2)o1`?
PREPL inhibitor: -3; CSC inhib: 8; CHOP inhibitor: 36; Beta cell apopt: -9; T cruzi inh: 8; NR3A LBD binder: -1

Results for CC(Sc1nnc(C2CC2)n1-c1ccccc1)C(=O)N1CCCC1 (centres undefined) ?
NR3A LBD binder: 5

Results for O=C(c1ccccc1NS(=O)(=O)c1cccc([N+](=O)[O-])c1)N1CCCC1 ?
PREPL inhibitor: -3; CSC inhib: 1; T cruzi inh: 3; NR3A LBD binder: -1

How did O=C(Nc1nccs1)c1ccc(COc2ccc(F)cc2)o1 do in these assays?
PREPL inhibitor: -12; CSC inhib: 26; CHOP inhibitor: 8; Beta cell apopt: 1; T cruzi inh: -17; NR3A LBD binder: 0

How did CCn1nc(C)cc1C(=O)N1CCCC(N2CCN(Cc3ccc4c(c3)OCO4)CC2)C1 (centres undefined) do in these assays?
PREPL inhibitor: 15; CSC inhib: -10; Beta cell apopt: 1; T cruzi inh: 9; NR3A LBD binder: -3

What do the screens show for `Cc1ccc2[nH]c(O)c(N=Nc3nc4ccccc4s3)c2c1`?
PREPL inhibitor: 19; CSC inhib: 28; CHOP inhibitor: 6; Beta cell apopt: 48; T cruzi inh: 61*; NR3A LBD binder: -2
